Results as given in ChEMBL document CHEMBL1629420, “Structure-cytotoxicity relationship in a series of N-phosphorus substituted E,E-3,5-bis(3-pyridinylmethylene)- and E,E-3,5-bis(4-pyridinylmethylene)piperid-4-ones” (Eur J Med Chem, 2010).
pIC50: −log10 of the molar value.

Experiments:
Assay type in all cases: functional, cell-based
[1] = Cytotoxicity against human Caov3 cells after 72 hrs by MTT assay; settings: Caov-3, 72 h
Summary of the method: (§1)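 Cells grown in RPMI-1640 with 10% FBS, 2 mM L-glutamine and gentamicin; seeded at 1 × 10⁴ cells/well and left to attach overnight at 37 °C, 5% CO₂. Compounds were dissolved in DMSO, diluted into FBS-free medium and tested at 5 × 10⁻⁵, 10⁻⁵, 10⁻⁶ and 10⁻⁷ M for 72 h. MTT was added for 3 h, formazan dissolved in DMSO and read at 590 nm. Triplicates; IC50 derived graphically from % viability loss versus untreated controls.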

[2] = tested on: A549; assay: Cytotoxicity against human A549 cells after 72 hrs by MTT assay; settings: A549, 72 h
Summary of the method: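 Compounds were dissolved in DMSO, diluted into FBS-free medium and tested at 5 × 10⁻⁵, 10⁻⁵, 10⁻⁶ and 10⁻⁷ M for 72 h. MTT was added for 3 h, formazan dissolved in DMSO and read at 590 nm. Triplicates; IC50 derived graphically from % viability loss versus untreated controls.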

[3] = Cytotoxicity against human KB3-1 cells after 72 hrs by MTT assay; settings: KB 3-1, 72 h; summary of the method: as §1
[4] = Cytotoxicity against human multi drug resistant subclone KB 8.5 cells after 72 hrs by MTT assay; summary of the method: as §1

| SMILES | pIC50 [1] | pIC50 [2] | pIC50 [3] | pIC50 [4] |
| --- | --- | --- | --- | --- |
| N[C@@H](Cc1ccc(N(CCCl)CCCl)cc1)C(=O)O | 4.30 |  |  |  |
| CN1C/C(=C\c2ccncc2)C(=O)/C(=C/c2ccncc2)C1 | 5.29 | 5.38 | 5.52 | 5.13 |
| COc1cccc2c1C(=O)c1c(O)c3c(c(O)c1C2=O)C[C@@](O)(C(=O)CO)C[C@@H]3O[C@H]1C[C@H](N)[C@H](O)[C@H](C)O1 [DOXORUBICIN] |  |  |  | 5.48 |
| CN1C/C(=C\c2cccnc2)C(=O)/C(=C/c2cccnc2)C1 | < 4.70 | < 4.70 | 4.69 | 4.39 |
| O=C1/C(=C/c2cccnc2)CNC/C1=C\c1cccnc1 | 5.04 | 4.95 | 4.61 | 4.52 |
| CCOP(=O)(OCC)N1C/C(=C\c2cccnc2)C(=O)/C(=C/c2cccnc2)C1 | 5.09 | 4.98 | 5.30 | 5.28 |
| CCOP(=O)(OCC)N1C/C(=C\c2ccncc2)C(=O)/C(=C/c2ccncc2)C1 | 5.37 | 5.09 | 5.68 | 5.29 |
| CCOP(=O)(CCCCN1C/C(=C\c2cccnc2)C(=O)/C(=C/c2cccnc2)C1)OCC | 5.21 | 4.81 | 5.21 | 5.02 |
| O=C1/C(=C/c2ccncc2)CNC/C1=C\c1ccncc1 | 5.22 | 4.99 | 5.30 | 5.07 |
| CCOP(=O)(CCN1C/C(=C\c2cccnc2)C(=O)/C(=C/c2cccnc2)C1)OCC | < 4.40 | < 4.40 | < 4.40 | < 4.40 |
